Measurements reported in ChEMBL document CHEMBL4406821, “Novel dual inhibitors targeting CDK4 and VEGFR2 synergistically suppressed cancer progression and angiogenesis” (Eur J Med Chem, 2019).
Activity calls are given as the source filed them. The calls are words filed in the database; no cut-off is given here.

Key:
[1] = molecular target: Vascular endothelial growth factor receptor 2 (Homo sapiens, UniProt P35968); assay: Inhibition of recombinant human VEGFR2 (790 to end residues) using myelin ba as substrate at 1 uM incubated for 40 mins by [gamma-33P]-ATP based radiometric assay relative to control
Summary of the method: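 Kinase panel profiling at 1 μM performed by Eurofins KinaseProfiler; percent inhibition reported as mean of two independent experiments.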

HUVEC [2] = assay: Antiproliferative activity against HUVEC cells assessed as reduction in cell viability measured after 72 hrs by CCK8 assay; format: functional, cell-based; conditions: Homo sapiens
Summary of the method: (§1)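 Cells were seeded at 3×10³ cells/well and exposed to a range of concentrations or vehicle for 72 h. Viability was read by CCK-8 at 450 nm, with DMSO as blank and five replicates per sample. IC50 was calculated from the dose-response.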

T47D [3] = assay: Antiproliferative activity against human T47D cells assessed as reduction in cell viability measured after 72 hrs by CCK8 assay; format: functional, cell-based; summary of the method: as §1
MDA-MB-231 = assay: Antiproliferative activity against human MDA-MB-231 cells assessed as reduction in cell viability measured after 72 hrs by CCK8 assay; format: functional, cell-based; conditions: MDA-MB-231, 72 h; summary of the method: as §1
HUVEC [4] = assay: Antiangiogenic activity against HUVEC cells assessed as reduction in tube formation at 20 to 40 nM incubated for 6 hrs by light microscopy; format: functional, cell-based; conditions: Homo sapiens
Summary of the method: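 HUVECs, 4×10⁴ cells/well, were seeded on Matrigel that had been solidified at 37°C for 30 min. Cells were treated with compound or vehicle at 37°C for 6 h. Three random fields were counted and photographed under a light microscope.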

SiHa [5] = assay: Antiproliferative activity against human SiHa cells assessed as reduction in cell viability measured after 72 hrs by CCK8 assay; format: functional, cell-based; summary of the method: as §1
HeLa = assay: Antiproliferative activity against human HeLa cells assessed as reduction in cell viability measured after 72 hrs by CCK8 assay; format: functional, cell-based; summary of the method: as §1
[6] = molecular target: Tyrosine-protein kinase Fgr (Homo sapiens) (UniProt P09769); assay: Inhibition of recombinant human FGR (2 to end residues) at 1 uM using poly(Glu, Tyr) 4:1 as substrate incubated for 40 mins in presence of [gamma-33P]-ATP by scintillation counting method relative to control
[7] = molecular target: Receptor tyrosine-protein kinase erbB-2 (Homo sapiens) (UniProt P04626); assay: Inhibition of recombinant human ERBB2 (676 to end residues) at 1 uM using poly (Glu, Tyr) 4:1 as substrate incubated for 40 mins in presence of [gamma-33P]-ATP by scintillation counting method relative to control
[8] = molecular target: Eukaryotic translation initiation factor 2-alpha kinase 3 (Homo sapiens) (UniProt Q9NZJ5); assay: Inhibition of recombinant human PEK (536 to end residues) at 1 uM using RSRSRSRSRSRSRSR as substrate incubated for 40 mins in presence of [gamma-33P]-ATP by scintillation counting method relative to control
[9] = molecular target: Eukaryotic elongation factor 2 kinase (Homo sapiens) (UniProt O00418); assay: Inhibition of recombinant human eEF-2K (2 to end residues) at 1 uM using RKKFGESEKTKTKEFL as substrate incubated for 40 mins in presence of [gamma-33P]-ATP by scintillation counting method relative to control
Summary of the method: (§2)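 Tested at a single 1 uM in an outsourced commercial kinase-profiling panel, read as percent inhibition. Each value is the mean of two independent experiments.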

T47D [10] = assay: Induction of apoptosis in human T47D cells assessed as increase in early apoptotic cells at 20 to 40 nM incubated for 48 hrs by annexin V FITC and propidium iodide staining based flow cytometry; format: functional, cell-based
Summary of the method: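 Annexin V-FITC/PI double staining with flow-cytometric readout. MDA-MB-231, T-47D, SiHa and HeLa cells were treated with graded concentrations for 48 h. MDA-MB-231 and T-47D were grown in DMEM and SiHa in 1640 medium, each with 10% FBS and 1% penicillin/streptomycin at 37°C under 5% CO2. Early- and late-stage apoptotic fractions were scored.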

[11] = molecular target: Ribosomal protein S6 kinase alpha-6 (Homo sapiens) (UniProt Q9UK32); assay: Inhibition of recombinant human full length RSK4 at 1 uM using LRRASLG as substrate incubated for 40 mins in presence of [gamma-33P]-ATP by scintillation counting method relative to control
SiHa [12] = assay: Antitumor activity against human SiHa cells xenografted in orally dosed NOD/SCID BALB/c mouse assessed as reduction in Ki67 expression measured after 21 days by hematoxylin and eosin staining based immunohistochemistry; format: functional, organism-based
Summary of the method: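 Female NOD/SCID Balb/c mice, 6–8 weeks old, received 2×10^6 SiHa cells subcutaneously in the right flank. Once tumors reached 100 mm³, mice were randomized, 5 per group, and gavaged once daily for 21 days. Formalin-fixed, paraffin-embedded tumor sections were stained with Ki67 or CD31 antibody (1:100, 4 °C overnight), then biotin secondary and ABC-peroxidase/DAB, with hematoxylin counterstain.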

[13] = n-octanol/water partition coefficient, log P of the compound by shake flask method based HPLC analysis; format: physicochemical
[14] = molecular target: Protein kinase C delta type (Homo sapiens) (UniProt Q05655); assay: Inhibition of recombinant human PKCdelta (2 to end residues) at 1 uM using ERMRPRKRQGSVRRRV as substrate incubated for 40 mins in presence of [gamma-33P]-ATP by scintillation counting method relative to control
[15] = system: Mitogen-activated protein kinase 14 (Homo sapiens), Q16539 [T106M]; assay: Inhibition of recombinant human full length SAPK2a T106M mutant at 1 uM using myelin basic protein as substrate incubated for 40 mins in presence of [gamma-33P]-ATP by scintillation counting method relative to control; summary of the method: as §2
[16] = molecular target: Maternal embryonic leucine zipper kinase (Homo sapiens) (UniProt Q14680); assay: Inhibition of recombinant human MELK (1 to 340 end residues) at 1 uM using KKLNRTLSFAEPG as substrate incubated for 40 mins in presence of [gamma-33P]-ATP by scintillation counting method relative to control
[17] = molecular target: Mitogen-activated protein kinase 14 (Homo sapiens) (UniProt Q16539); assay: Inhibition of recombinant human full length SAPK2a at 1 uM using myelin basic protein as substrate incubated for 40 mins in presence of [gamma-33P]-ATP by scintillation counting method relative to control; summary of the method: as §2
[18] = molecular target: MAPK/MAK/MRK overlapping kinase (Homo sapiens) (UniProt Q9UQ07); assay: Inhibition of recombinant human MOK (1 to 343 residues) at 1 uM using RSRSRSRSRSRSRSR as substrate incubated for 40 mins in presence of [gamma-33P]-ATP by scintillation counting method relative to control
[19] = molecular target: Transcription initiation factor TFIID subunit 1-like (Homo sapiens) (UniProt Q8IZX4); assay: Inhibition of recombinant human TAF1L (1428 to end residues) at 1 uM using RRRFRPASPLRGPPK as substrate incubated for 40 mins in presence of [gamma-33P]-ATP by scintillation counting method relative to control; summary of the method: as §2
[20] = MRT (0 to t) in Sprague-Dawley rat at 10 mg/kg at 10 mg/kg, po by HPLC-MS analysis; format: ADME, organism-based; conditions: in vivo

Chain of Vascular endothelial growth factor receptor 2 (P35968 whole entry): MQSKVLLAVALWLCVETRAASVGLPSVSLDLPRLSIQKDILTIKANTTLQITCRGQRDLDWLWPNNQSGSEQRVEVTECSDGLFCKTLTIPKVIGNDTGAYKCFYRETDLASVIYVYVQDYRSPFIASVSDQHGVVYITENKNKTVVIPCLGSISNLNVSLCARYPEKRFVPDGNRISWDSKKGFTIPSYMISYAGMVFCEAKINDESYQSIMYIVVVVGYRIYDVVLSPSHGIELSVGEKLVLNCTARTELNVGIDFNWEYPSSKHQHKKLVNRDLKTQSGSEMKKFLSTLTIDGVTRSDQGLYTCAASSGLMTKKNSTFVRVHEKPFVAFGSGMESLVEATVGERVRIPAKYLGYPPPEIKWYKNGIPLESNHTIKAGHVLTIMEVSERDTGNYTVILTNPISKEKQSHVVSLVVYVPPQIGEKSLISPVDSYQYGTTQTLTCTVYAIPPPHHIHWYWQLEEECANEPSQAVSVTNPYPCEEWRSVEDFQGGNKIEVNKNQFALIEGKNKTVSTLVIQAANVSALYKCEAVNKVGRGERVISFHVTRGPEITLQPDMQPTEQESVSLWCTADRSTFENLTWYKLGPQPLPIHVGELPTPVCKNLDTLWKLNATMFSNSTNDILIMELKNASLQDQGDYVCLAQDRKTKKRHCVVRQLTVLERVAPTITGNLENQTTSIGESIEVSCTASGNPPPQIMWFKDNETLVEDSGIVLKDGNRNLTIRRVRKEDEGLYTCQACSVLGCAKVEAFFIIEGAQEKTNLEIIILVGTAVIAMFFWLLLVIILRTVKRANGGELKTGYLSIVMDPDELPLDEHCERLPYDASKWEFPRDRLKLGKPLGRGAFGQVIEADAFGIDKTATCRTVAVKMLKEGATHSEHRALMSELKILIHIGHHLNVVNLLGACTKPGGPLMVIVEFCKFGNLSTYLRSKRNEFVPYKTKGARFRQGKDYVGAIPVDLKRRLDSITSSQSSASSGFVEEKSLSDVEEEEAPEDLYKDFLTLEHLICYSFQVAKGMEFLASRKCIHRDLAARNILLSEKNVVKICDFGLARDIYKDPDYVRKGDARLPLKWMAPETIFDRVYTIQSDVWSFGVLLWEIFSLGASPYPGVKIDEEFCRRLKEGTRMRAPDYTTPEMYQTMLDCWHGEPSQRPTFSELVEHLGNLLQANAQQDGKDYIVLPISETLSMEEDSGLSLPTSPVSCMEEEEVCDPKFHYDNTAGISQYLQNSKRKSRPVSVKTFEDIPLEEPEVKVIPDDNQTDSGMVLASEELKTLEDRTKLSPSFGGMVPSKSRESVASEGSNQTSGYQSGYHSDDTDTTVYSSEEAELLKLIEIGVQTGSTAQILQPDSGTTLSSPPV
Chain of Eukaryotic translation initiation factor 2-alpha kinase 3 (Homo sapiens) (Q9NZJ5 whole entry): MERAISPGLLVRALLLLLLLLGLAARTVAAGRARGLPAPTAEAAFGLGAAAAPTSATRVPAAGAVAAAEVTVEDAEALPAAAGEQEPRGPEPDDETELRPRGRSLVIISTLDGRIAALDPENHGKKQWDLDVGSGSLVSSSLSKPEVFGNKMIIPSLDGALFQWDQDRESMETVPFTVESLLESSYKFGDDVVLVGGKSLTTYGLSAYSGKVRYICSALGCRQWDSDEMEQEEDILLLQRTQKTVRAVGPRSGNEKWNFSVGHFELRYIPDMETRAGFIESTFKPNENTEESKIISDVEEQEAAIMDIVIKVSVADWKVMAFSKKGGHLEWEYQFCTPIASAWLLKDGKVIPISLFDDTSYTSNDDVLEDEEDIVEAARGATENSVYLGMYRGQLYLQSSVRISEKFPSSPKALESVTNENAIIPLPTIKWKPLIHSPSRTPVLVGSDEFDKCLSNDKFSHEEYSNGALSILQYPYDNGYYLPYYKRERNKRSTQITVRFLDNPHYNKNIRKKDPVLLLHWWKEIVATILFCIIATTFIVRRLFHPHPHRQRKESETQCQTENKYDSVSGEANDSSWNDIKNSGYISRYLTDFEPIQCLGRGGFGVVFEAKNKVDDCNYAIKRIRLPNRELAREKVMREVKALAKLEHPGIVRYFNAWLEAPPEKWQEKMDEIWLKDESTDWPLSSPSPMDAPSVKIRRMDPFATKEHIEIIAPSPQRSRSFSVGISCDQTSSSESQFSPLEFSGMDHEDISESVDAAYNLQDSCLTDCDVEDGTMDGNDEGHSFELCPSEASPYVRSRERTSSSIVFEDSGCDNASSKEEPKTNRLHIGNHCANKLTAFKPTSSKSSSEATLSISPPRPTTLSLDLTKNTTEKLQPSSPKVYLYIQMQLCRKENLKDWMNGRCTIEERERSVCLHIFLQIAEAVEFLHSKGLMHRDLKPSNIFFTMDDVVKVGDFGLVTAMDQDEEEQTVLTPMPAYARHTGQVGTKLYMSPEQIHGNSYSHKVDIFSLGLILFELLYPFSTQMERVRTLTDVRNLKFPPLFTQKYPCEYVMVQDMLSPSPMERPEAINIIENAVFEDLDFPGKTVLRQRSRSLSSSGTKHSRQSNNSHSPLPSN
Chain of Maternal embryonic leucine zipper kinase (Homo sapiens) (Q14680 whole entry, looked up): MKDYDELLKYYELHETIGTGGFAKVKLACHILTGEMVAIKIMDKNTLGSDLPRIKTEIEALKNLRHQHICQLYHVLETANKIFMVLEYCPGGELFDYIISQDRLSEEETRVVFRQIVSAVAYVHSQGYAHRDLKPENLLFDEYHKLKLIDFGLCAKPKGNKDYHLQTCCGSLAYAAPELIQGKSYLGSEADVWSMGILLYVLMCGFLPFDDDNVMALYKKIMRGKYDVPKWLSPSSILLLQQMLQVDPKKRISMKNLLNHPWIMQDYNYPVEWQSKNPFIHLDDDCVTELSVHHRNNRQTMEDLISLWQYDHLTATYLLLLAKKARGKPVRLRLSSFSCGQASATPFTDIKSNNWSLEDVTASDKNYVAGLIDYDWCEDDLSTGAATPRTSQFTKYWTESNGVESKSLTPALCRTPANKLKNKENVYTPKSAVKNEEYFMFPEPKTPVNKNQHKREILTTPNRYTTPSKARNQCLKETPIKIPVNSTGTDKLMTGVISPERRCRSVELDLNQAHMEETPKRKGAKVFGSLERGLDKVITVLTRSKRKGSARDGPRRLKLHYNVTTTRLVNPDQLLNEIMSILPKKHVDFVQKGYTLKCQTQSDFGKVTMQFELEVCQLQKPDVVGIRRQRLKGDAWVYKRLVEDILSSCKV
Chain of MAPK/MAK/MRK overlapping kinase (Homo sapiens) (Q9UQ07 whole entry, the tested form may be a part): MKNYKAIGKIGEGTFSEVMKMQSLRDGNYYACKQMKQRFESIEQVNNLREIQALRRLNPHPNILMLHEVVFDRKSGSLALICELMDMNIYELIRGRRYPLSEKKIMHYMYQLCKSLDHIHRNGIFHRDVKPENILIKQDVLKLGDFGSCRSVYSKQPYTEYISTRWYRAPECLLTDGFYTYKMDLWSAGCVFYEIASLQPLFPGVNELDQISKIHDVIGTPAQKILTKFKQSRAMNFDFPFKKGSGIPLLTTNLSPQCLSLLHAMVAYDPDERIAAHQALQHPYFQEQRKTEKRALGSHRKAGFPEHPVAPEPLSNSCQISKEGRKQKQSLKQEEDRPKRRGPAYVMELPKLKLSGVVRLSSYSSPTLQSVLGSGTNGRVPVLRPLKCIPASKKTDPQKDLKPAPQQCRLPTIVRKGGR
Chain of Ribosomal protein S6 kinase alpha-6 (Homo sapiens) (Q9UK32 whole entry): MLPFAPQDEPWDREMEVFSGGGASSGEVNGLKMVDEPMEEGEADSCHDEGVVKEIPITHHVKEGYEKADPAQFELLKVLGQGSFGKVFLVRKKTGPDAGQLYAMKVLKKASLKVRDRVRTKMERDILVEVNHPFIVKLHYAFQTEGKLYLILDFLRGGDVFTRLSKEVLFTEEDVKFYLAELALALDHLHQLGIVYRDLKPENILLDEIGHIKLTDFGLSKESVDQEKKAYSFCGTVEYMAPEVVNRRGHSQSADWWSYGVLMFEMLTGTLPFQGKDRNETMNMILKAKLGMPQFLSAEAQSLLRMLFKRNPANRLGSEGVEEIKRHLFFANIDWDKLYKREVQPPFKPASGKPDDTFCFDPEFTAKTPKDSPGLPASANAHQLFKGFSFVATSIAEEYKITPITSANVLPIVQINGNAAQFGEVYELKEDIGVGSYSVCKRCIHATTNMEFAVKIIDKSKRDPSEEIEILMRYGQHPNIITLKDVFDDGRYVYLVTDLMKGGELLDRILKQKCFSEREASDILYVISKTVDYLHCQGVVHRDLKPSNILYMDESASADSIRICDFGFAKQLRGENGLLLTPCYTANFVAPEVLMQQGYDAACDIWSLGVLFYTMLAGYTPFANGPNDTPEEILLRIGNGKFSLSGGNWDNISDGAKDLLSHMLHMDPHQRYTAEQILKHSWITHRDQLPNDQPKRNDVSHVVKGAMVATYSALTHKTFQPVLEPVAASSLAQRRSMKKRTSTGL
Chain of Tyrosine-protein kinase Fgr (Homo sapiens) (P09769 2-529 limits assumed): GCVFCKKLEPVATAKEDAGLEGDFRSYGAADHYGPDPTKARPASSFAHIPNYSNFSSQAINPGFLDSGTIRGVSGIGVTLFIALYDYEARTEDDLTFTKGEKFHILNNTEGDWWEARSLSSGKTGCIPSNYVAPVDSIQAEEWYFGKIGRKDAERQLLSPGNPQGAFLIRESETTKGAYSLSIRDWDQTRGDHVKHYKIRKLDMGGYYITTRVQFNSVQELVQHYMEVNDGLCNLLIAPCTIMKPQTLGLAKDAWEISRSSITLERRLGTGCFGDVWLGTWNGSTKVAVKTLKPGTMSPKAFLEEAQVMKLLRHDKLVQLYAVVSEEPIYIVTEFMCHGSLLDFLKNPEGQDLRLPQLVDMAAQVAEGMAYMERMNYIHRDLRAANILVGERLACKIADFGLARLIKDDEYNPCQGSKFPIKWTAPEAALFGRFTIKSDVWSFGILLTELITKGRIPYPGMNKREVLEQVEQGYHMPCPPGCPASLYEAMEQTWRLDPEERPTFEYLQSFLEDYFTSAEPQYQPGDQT

`COc1cc2nccc(Oc3ccc(NC(=O)C4(C(=O)Nc5ccc(F)cc5)CC4)cc3)c2cc1OC` [CABOZANTINIB] gave an inhibition [1] of 101%, an IC50 (HUVEC [2]) of 7670 nM and an IC50 (T47D [3]) of 4790 nM. For the same compound, the IC50 (MDA-MB-231) was 5080 nM, the inhibition (HUVEC [4]) was “Active” and the IC50 (SiHa [5]) was 7940 nM. The IC50 (HeLa) was greater than 10000 nM.
With `Cc1ccc(NC(=O)C2(C(=O)Nc3ccc(Nc4ncc(F)c(-c5cc(F)c6nc(C)n(C(C)C)c6c5)n4)cc3)CC2)cc1` the inhibition [6] was 55%, the inhibition [7] was 3% and the inhibition [8] was 2%. For the same compound, the inhibition [9] was 0%, the Activity (T47D [10]) was “Active” and the inhibition [1] was 95%. For the same compound, the inhibition [11] was 22%, the inhibition (SiHa [12]) was “Dose-dependent effect” and the logP [13] was 2.53. The inhibition [14] was 29%, the inhibition [15] was 60% and the IC50 (HUVEC [2]) was 36 nM. For the same compound, the inhibition [16] was 53%, the inhibition [17] was 0% and the inhibition [18] was 25%. The IC50 (T47D [3]) was 16 to 16.4 nM, the inhibition [19] was 0% and the IC50 (MDA-MB-231) was 38 nM. For the same compound, the inhibition (HUVEC [4]) was “Active”, the MRT last [20] was 4 h and the IC50 (SiHa [5]) was 50 nM. It also gave an IC50 (HeLa) of 71.5 to 72 nM.
